Reference: ChEMBL document CHEMBL4118021, “Studies of TAK1-centered polypharmacology with novel covalent TAK1 inhibitors” (Bioorg Med Chem, 2017)
Each block holds one compound with its values, some of them ahead of it. The source made the active and inactive calls. No cut-off for these calls is given here.

Experiments:
[1] = target: Mitogen-activated protein kinase 13 (Homo sapiens) (UniProt O15264); assay: Inhibition of p38d in human SKCO1 cells at 1 uM after 4 hrs using biotin labeled DLKPGNLAVNEDCELK probe by mass-spectrometric analysis relative to control; assay type: cell-based
[2] = target: Tyrosine-protein kinase Fer (Homo sapiens) (UniProt P16591); assay: Inhibition of FER in human SKCO1 cells at 1 uM after 4 hrs using biotin labeled TSVAVKTCKEDLPQELK probe by mass-spectrometric analysis relative to control; assay type: cell-based
[3] = target: Mitogen-activated protein kinase kinase kinase 20 (Homo sapiens) (UniProt Q9NYL2); assay: Inhibition of human ZAK (1 to 331 residues) expressed in bacterial expression system assessed as enzyme activity at 10 uM by KINOMEScan assay relative to control; design: scale not given: the % may be the effect or the level left
How it was run: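 In vitro ATP-site competition binding assay across a panel of 456 kinases, with compound tested at 1 and 10 μM.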

[4] = target: Protein NipSnap homolog 1 (Homo sapiens) (UniProt Q9BPW8); assay: Binding affinity to NIPSNAP1 in human NCI-H358 cells at 1 uM by mass spectrometry based pull down assay; assay type: cell-based
[5] = target: Tyrosine-protein kinase Yes (Homo sapiens) (UniProt P07947); assay: Binding affinity to YES1 in human NCI-H23 cells at 1 uM by mass spectrometry based pull down assay; assay type: cell-based
[6] = target: Serine/threonine-protein phosphatase PP1-alpha catalytic subunit (Homo sapiens) (UniProt P62136); assay: Binding affinity to PPP1CA in human NCI-H23 cells at 1 uM by mass spectrometry based pull down assay; assay type: cell-based
[7] = target: High mobility group protein B2 (Homo sapiens) (UniProt P26583); assay: Binding affinity to HMGB2 in human NCI-H358 cells at 1 uM by mass spectrometry based pull down assay; assay type: cell-based
[8] = target: Mitogen-activated protein kinase 3 (Homo sapiens) (UniProt P27361); assay: Binding affinity to MAPK3 in human NCI-H23 cells at 1 uM by mass spectrometry based pull down assay; assay type: cell-based
[9] = target: T1, 80S Ribosome (Homo sapiens) (UniProt P08865+P42677+P62753+P15880+P23396+P61247+P62701+P22090+P46782+P62081+P62241+P46781+P46783+P62280+P25398+P62277+P62263+P62841+P62244+P62249+P08708+P62269+P39019+P60866+P63220+P62266+P62847+P62851+P62854+P62979+P62857+P62273+P62861+P39023+P36578+P46777+Q02878+P18124+P62424+P62917+P32969+P27635+P62906+P62913+P30050+P26373+P40429+P50914+P61313+P18621+Q07020+Q02543+P84098+P46778+P35268+P62829+P62750+P83731+P61254+P61353+P46776+P46779+P47914+P62888+P62899+P62910+P49207+P42766+P18077+Q9Y3U8+P83881+P61927+P61513+P63173+P62891+P62945+P05388+P05386); assay: Binding affinity to RPS17 in human NCI-H358 cells at 1 uM by mass spectrometry based pull down assay; assay type: cell-based
[10] = target: 14-3-3 protein eta (Homo sapiens) (UniProt Q04917); assay: Binding affinity to YWHAH in human NCI-H358 cells at 1 uM by mass spectrometry based pull down assay; assay type: cell-based
[11] = target: Pigment epithelium-derived factor (Homo sapiens) (UniProt P36955); assay: Binding affinity to SERPINF1 in human NCI-H23 cells at 1 uM by mass spectrometry based pull down assay; assay type: cell-based
[12] = target: Lysine--tRNA ligase (Homo sapiens) (UniProt Q15046); assay: Binding affinity to KARS in human NCI-H358 cells at 1 uM by mass spectrometry based pull down assay; assay type: cell-based
[13] = target: Mitochondrial import inner membrane translocase subunit TIM50 (Homo sapiens) (UniProt Q3ZCQ8); assay: Binding affinity to TIMM50 in human NCI-H358 cells at 1 uM by mass spectrometry based pull down assay; assay type: cell-based
[14] = target: Caprin-1 (Homo sapiens) (UniProt Q14444); assay: Binding affinity to CAPRIN1 in human NCI-H358 cells at 1 uM by mass spectrometry based pull down assay; assay type: cell-based
[15] = target: TGF-beta-activated kinase 1 and MAP3K7-binding protein 2 (Homo sapiens) (UniProt Q9NYJ8); assay: Binding affinity to TAB2 in human NCI-H23 cells at 1 uM by mass spectrometry based pull down assay; assay type: cell-based
[16] = target: Interleukin enhancer-binding factor 2 (Homo sapiens) (UniProt Q12905); assay: Binding affinity to ILF2 in human NCI-H23 cells at 1 uM by mass spectrometry based pull down assay; assay type: cell-based
[17] = target: Thymidine kinase, cytosolic (Homo sapiens) (UniProt P04183); assay: Binding affinity to TK1 in human NCI-H358 cells at 1 uM by mass spectrometry based pull down assay; assay type: cell-based
[18] = target: T1, 80S Ribosome (Homo sapiens); assay: Binding affinity to RPL17 in human NCI-H23 cells at 1 uM by mass spectrometry based pull down assay; assay type: cell-based
[19] = target: Calcyclin-binding protein (Homo sapiens) (UniProt Q9HB71); assay: Binding affinity to CACYBP in human NCI-H358 cells at 1 uM by mass spectrometry based pull down assay; assay type: cell-based
[20] = target: Plastin-2 (Homo sapiens) (UniProt P13796); assay: Binding affinity to LCP1 in human NCI-H358 cells at 1 uM by mass spectrometry based pull down assay; assay type: cell-based
[21] = target: Deoxyribose-phosphate aldolase (Homo sapiens) (UniProt Q9Y315); assay: Binding affinity to DERA in human NCI-H358 cells at 1 uM by mass spectrometry based pull down assay; assay type: cell-based
[22] = target: Histone H2B type 2-F (Homo sapiens) (UniProt Q5QNW6); assay: Binding affinity to HIST2H2BF in human NCI-H23 cells at 1 uM by mass spectrometry based pull down assay; assay type: cell-based
[23] = target: T1, 80S Ribosome (Homo sapiens); assay: Binding affinity to RPL19 in human NCI-H358 cells at 1 uM by mass spectrometry based pull down assay; assay type: cell-based
[24] = target: Y-box-binding protein 1 (Homo sapiens) (UniProt P67809); assay: Binding affinity to YBX1 in human NCI-H23 cells at 1 uM by mass spectrometry based pull down assay; assay type: cell-based
[25] = target: Membrane-associated progesterone receptor component 1 (Homo sapiens) (UniProt O00264); assay: Binding affinity to PGRMC1 in human NCI-H358 cells at 1 uM by mass spectrometry based pull down assay; assay type: cell-based
[26] = target: Cytoplasmic dynein 1 intermediate chain 2 (Homo sapiens) (UniProt Q13409); assay: Binding affinity to DYNC1I2 in human NCI-H23 cells at 1 uM by mass spectrometry based pull down assay; assay type: cell-based

Sequence of Mitogen-activated protein kinase 3 (Homo sapiens) (P27361 whole entry): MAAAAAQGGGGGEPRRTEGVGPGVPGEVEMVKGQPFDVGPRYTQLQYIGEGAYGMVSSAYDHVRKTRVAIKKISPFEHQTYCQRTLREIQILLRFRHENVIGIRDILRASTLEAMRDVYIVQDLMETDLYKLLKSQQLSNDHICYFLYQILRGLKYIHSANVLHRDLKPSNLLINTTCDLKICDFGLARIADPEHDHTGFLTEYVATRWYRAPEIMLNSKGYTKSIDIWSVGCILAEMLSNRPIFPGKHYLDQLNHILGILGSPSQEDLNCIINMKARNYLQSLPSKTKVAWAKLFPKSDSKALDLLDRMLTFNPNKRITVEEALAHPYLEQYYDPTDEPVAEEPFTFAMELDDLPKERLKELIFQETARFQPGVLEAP
Sequence of Thymidine kinase, cytosolic (Homo sapiens) (P04183 whole entry): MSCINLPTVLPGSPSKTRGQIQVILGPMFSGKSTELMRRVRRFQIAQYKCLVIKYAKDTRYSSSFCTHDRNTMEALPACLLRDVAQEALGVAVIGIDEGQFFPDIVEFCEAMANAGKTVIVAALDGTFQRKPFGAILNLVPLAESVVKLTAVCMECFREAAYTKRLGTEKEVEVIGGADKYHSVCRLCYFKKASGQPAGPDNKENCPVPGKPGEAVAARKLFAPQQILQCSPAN
Sequence of Caprin-1 (Homo sapiens) (Q14444 whole entry): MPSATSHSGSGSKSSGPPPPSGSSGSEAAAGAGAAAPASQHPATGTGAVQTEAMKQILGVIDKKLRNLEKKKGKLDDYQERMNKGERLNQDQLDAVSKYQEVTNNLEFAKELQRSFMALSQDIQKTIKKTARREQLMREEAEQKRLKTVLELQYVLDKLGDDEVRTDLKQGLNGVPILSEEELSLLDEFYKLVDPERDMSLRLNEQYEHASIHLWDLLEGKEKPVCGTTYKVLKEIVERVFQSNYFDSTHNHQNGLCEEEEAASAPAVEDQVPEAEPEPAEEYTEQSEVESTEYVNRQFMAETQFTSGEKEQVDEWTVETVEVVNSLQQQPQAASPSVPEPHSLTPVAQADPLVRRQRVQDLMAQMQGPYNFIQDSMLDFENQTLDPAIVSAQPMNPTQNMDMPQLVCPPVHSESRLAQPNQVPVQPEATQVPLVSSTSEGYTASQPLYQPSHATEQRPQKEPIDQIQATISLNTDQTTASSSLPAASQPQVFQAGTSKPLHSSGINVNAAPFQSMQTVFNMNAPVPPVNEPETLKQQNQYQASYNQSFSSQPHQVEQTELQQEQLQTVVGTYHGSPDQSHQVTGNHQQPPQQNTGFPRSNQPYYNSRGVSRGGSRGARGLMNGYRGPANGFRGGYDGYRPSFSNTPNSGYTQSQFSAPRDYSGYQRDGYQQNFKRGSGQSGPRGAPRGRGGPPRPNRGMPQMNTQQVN
Sequence of Y-box-binding protein 1 (Homo sapiens) (P67809 whole entry): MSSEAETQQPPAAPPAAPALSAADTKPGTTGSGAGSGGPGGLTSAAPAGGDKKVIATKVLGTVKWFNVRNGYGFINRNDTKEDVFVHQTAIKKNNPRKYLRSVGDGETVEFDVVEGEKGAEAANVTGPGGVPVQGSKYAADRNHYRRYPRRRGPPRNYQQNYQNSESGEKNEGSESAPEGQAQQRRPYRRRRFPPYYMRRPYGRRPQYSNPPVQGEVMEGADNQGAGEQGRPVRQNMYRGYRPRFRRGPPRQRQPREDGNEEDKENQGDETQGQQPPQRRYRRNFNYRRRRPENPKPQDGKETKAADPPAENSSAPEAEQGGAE
Sequence of High mobility group protein B2 (Homo sapiens) (P26583 whole entry): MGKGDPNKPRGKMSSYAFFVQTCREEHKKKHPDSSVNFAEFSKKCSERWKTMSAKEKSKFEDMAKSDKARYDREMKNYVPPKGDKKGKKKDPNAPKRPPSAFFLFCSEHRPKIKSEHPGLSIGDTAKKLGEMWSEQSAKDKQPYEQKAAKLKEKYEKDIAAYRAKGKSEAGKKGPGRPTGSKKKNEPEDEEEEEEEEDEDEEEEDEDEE
Sequence of Calcyclin-binding protein (Homo sapiens) (Q9HB71 whole entry): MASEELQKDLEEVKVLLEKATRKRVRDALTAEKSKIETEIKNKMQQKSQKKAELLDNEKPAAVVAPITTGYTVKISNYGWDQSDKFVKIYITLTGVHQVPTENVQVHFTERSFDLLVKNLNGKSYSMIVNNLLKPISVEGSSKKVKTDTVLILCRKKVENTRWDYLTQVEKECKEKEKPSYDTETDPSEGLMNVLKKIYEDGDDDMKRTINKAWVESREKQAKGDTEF
Sequence of Deoxyribose-phosphate aldolase (Homo sapiens) (Q9Y315 whole entry): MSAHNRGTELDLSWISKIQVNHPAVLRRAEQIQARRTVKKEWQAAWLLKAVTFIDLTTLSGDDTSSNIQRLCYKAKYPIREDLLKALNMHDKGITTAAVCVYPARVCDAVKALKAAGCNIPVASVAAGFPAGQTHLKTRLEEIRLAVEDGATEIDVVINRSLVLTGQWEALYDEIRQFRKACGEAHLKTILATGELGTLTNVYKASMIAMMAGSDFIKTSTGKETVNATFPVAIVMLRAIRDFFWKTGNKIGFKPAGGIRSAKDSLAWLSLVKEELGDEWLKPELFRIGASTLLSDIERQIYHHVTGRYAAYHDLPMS
Sequence of Lysine--tRNA ligase (Homo sapiens) (Q15046 2-597 limits assumed): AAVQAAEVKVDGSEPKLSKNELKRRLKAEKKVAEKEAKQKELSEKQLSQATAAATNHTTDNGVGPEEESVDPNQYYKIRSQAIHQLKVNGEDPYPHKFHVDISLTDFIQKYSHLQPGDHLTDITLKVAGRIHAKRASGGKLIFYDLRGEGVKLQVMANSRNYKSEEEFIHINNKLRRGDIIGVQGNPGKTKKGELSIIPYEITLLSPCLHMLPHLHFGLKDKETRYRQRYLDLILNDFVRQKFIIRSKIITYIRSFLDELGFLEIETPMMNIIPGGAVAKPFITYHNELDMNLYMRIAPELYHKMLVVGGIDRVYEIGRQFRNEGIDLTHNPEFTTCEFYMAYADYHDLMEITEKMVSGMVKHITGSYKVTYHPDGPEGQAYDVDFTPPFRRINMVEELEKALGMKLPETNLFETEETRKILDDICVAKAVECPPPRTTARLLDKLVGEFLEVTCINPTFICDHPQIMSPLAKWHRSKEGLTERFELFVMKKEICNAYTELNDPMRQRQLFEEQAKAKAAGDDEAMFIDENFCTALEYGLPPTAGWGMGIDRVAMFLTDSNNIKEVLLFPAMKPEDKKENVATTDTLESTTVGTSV
Sequence of Pigment epithelium-derived factor (Homo sapiens) (P36955 whole entry): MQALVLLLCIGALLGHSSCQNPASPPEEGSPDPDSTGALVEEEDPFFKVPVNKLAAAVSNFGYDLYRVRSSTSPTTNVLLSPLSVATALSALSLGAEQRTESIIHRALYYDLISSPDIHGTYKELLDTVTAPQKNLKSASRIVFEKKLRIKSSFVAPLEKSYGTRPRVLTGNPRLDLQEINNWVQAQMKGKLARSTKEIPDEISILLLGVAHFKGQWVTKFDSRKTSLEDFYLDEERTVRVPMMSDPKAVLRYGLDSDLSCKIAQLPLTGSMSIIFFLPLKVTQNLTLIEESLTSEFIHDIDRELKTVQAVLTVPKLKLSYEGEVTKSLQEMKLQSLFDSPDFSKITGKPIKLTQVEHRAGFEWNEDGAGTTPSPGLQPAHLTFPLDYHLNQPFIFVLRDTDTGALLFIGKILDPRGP
Sequence of Mitogen-activated protein kinase 13 (Homo sapiens) (O15264 whole entry): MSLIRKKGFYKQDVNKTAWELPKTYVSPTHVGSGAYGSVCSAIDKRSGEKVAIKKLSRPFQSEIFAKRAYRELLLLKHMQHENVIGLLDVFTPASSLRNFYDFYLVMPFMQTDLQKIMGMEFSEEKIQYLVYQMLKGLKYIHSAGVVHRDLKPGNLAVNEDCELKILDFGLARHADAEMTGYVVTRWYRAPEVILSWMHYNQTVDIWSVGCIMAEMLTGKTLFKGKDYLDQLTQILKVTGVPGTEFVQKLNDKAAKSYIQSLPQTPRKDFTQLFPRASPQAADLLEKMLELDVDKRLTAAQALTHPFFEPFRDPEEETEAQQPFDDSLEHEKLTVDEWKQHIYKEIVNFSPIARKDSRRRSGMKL
Sequence of Serine/threonine-protein phosphatase PP1-alpha catalytic subunit (Homo sapiens) (P62136 whole entry): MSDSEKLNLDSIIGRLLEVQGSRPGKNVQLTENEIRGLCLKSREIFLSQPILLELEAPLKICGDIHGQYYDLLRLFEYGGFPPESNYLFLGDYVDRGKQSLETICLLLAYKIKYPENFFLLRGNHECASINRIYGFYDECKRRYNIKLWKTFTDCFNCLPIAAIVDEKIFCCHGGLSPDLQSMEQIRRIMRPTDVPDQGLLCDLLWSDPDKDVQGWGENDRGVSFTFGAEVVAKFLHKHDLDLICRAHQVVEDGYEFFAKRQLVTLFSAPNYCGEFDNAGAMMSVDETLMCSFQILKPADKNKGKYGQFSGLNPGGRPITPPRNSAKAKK
Sequence of Mitochondrial import inner membrane translocase subunit TIM50 (Homo sapiens) (Q3ZCQ8 whole entry): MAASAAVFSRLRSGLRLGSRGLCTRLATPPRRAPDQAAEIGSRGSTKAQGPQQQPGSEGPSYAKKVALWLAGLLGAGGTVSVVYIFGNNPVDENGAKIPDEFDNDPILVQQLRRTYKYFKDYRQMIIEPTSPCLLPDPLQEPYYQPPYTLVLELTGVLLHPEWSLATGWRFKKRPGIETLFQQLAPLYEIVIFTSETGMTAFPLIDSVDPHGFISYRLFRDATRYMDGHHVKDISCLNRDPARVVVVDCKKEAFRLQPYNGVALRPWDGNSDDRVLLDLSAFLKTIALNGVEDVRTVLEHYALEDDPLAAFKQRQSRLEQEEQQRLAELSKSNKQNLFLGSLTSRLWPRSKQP
Sequence of Interleukin enhancer-binding factor 2 (Homo sapiens) (Q12905 whole entry): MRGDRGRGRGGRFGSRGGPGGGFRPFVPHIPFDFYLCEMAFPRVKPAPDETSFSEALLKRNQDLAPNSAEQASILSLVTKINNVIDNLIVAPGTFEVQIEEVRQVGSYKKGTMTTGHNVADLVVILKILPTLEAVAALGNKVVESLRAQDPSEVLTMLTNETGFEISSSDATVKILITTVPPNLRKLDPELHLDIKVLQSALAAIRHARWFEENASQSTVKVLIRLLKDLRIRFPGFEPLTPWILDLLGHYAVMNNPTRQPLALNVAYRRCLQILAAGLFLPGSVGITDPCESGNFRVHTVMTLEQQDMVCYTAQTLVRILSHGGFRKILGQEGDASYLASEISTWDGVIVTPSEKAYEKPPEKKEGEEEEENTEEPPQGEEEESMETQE

SMILES: C=CC(=O)Nc1ccccc1Nc1nc(Nc2ccc(N3CCN(C)CC3)cc2)ncc1Cl
inhibition [1]: -8.5% | inhibition [2]: -0.2%

SMILES: COc1cc(O)c2c(c1)/C=C/C[C@H](O)[C@H](O)C(=O)/C=C\C[C@H](C)OC2=O
Activity [3]: 2.2%

Activity [4]: Active | Activity [5]: Active | Activity [6]: Active | Activity [7]: Active | Activity [8]: Active | Activity [9]: Active | Activity [10]: Active | Activity [11]: Active | Activity [12]: Active | Activity [13]: Active | Activity [14]: Active | Activity [15]: Active | Activity [16]: Active | Activity [17]: Active | Activity [18]: Active | Activity [19]: Active | Activity [20]: Active | Activity [21]: Active | Activity [22]: Active | Activity [23]: Active | Activity [24]: Active | Activity [25]: Active | Activity [26]: Active
SMILES: C=CC(=O)Nc1ccccc1Nc1nc(Nc2ccc(N3CCN(CCOCCOCCOCCNC(=O)CCCC[C@@H]4SC[C@@H]5NC(=O)N[C@@H]54)CC3)cc2)ncc1Cl
